Results: ChEMBL document CHEMBL4052591, “Evaluation of Jatrophane Esters from Euphorbia spp. as Modulators of Candida albicans Multidrug Transporters” (2017)
The source made the active and inactive calls. The rule behind the calls is not given here.

Experiments:
Candida albicans [1] = experiment: Inhibition of Candida albicans CDR1 transporter expressed in Saccharomyces cerevisiae AD cells assessed as nile red accumulation at 70 uM after 30 mins by flow cytometric analysis relative to control; type: cell-based
Summary of the method: (§1)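 S. cerevisiae AD strains overexpressing CaCdr1p (AD-CDR1) or CaMdr1p (AD-MDR1) were grown at 30 °C from OD600 0.1 to 0.25. They were resuspended as a 5% suspension in YEPD:water 1:2. Nile Red (7 μM final) was given ± inhibitor (70 μM) for 30 min at 30 °C. Accumulation was read by flow cytometry on 10 000 cells. Means ± SD, three independent experiments.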

Candida albicans [2] = experiment: Inhibition of Candida albicans MDR1 transporter expressed in Saccharomyces cerevisiae AD cells assessed as nile red dye accumulation at 70 uM after 30 mins by flow cytometric analysis relative to control; type: cell-based; summary of the method: as §1

Row | SMILES | inhibition (Candida albicans [1]) | inhibition (Candida albicans [2])
1 | C=C1[C@@H](OC(C)=O)[C@H]2[C@@H](OC(C)=O)[C@](C)(OC(C)=O)C[C@]2(OC(C)=O)C(=O)[C@H](C)/C=C/C(C)(C)C(=O)[C@H](OC(=O)/C(C)=C/C)[C@H]1OC(C)=O | inactive | inactive
2 | CC(=O)O[C@H]1[C@@H](OC(C)=O)C(C)(C)/C=C/[C@@](C)(O)C(=O)[C@@]2(O)C[C@@](C)(OC(C)=O)[C@H](OC(C)=O)[C@@H]2[C@H]2OC(=O)CC[C@@]2(OC(=O)C(C)C)[C@@H]1OC(=O)C(C)C | inactive | inactive
3 | C=C1[C@@H](OC(C)=O)[C@H]2[C@@H](OC(=O)c3ccccc3)[C@@H](C)C[C@]2(O)[C@H](OC(C)=O)[C@H](C)/C=C/[C@@](C)(CO)C(=O)[C@H](O)[C@H]1OC(C)=O | inactive | inactive
4 | C=C1[C@@H](OC(C)=O)[C@H]2[C@@H](OC(=O)c3ccccc3)[C@@H](C)C[C@]2(O)[C@H](O)[C@H](C)/C=C/C(C)(C)C(=O)[C@H](O)[C@H]1OC(C)=O | inactive | inactive
5 | C=C1[C@@H](OC(C)=O)[C@H]2[C@@H](OC(C)=O)[C@](C)(OC(=O)c3cccnc3)C[C@]2(OC(C)=O)C(=O)[C@@H](C)/C=C/C(C)(C)[C@H](OC(=O)c2cccnc2)[C@H](OC(C)=O)[C@H]1OC(=O)c1ccccc1 | inactive | inactive
6 | C=C1[C@@H](OC(C)=O)[C@H]2[C@@H](OC(C)=O)[C@](C)(O)C[C@]2(OC(C)=O)C(=O)[C@H](C)/C=C/C(C)(C)C(=O)[C@H](OC(=O)/C(C)=C/C)[C@H]1OC(C)=O | inactive | inactive
7 | C=C1[C@@H](OC(=O)C(C)C)[C@H]2[C@@H](OC(=O)C(C)C)[C@](C)(OC(C)=O)C[C@]2(O)C(=O)[C@@H](C)/C=C/C(C)(C)[C@H](OC(C)=O)[C@H](OC(C)=O)[C@H]1OC(=O)c1ccccc1 | inactive | inactive
8 | CC(=O)O[C@H]1[C@@H](OC(C)=O)C(C)(C)/C=C/[C@@](C)(O)C(=O)[C@@]2(OC(C)=O)C[C@@](C)(OC(C)=O)[C@H](OC(C)=O)[C@@H]2[C@H]2OC(=O)CC[C@@]2(OC(C)=O)[C@@H]1OC(=O)C(C)C | inactive | inactive
9 | C=C1[C@@H](OC(=O)C(C)C)[C@H]2[C@@H](OC(C)=O)[C@](C)(OC(C)=O)C[C@]2(O)C(=O)[C@@H](C)/C=C/C(C)(C)[C@H](OC(C)=O)[C@H](OC(C)=O)[C@H]1OC(=O)c1ccccc1 | inactive | inactive
10 | C=C1[C@@H](OC(C)=O)[C@H]2[C@@H](OC(C)=O)[C@](C)(OC(C)=O)C[C@]2(OC(C)=O)C(=O)[C@H](C)/C=C/C(C)(C)C(=O)[C@H](OC(=O)c2ccccc2)[C@H]1OC(C)=O | inactive | inactive
11 | C=C1[C@@H](OC(=O)C(C)C)[C@H]2[C@@H](OC(C)=O)[C@](C)(O)C[C@]2(O)C(=O)[C@@H](C)/C=C/C(C)(C)[C@H](OC(C)=O)[C@H](OC(C)=O)[C@H]1OC(=O)c1ccccc1 | inactive | inactive
12 | C=C1[C@@H](OC(=O)C(C)C)[C@H]2[C@@H](OC(C)=O)[C@](C)(OC(=O)c3cccnc3)C[C@]2(O)C(=O)[C@@H](C)/C=C/C(C)(C)[C@H](OC(=O)c2cccnc2)[C@H](OC(C)=O)[C@H]1OC(=O)c1ccccc1 | inactive | inactive
13 | C=C1[C@@H](OC(=O)c2ccccc2)[C@H]2[C@@H](OC(C)=O)[C@](C)(O)C[C@]2(O)C(=O)[C@@H](C)/C=C/C(C)(C)[C@H](OC(C)=O)[C@H](OC(C)=O)[C@H]1OC(=O)c1cccnc1 | inactive | inactive
14 | C=C1[C@@H](OC(C)=O)[C@H]2[C@@H](OC(C)=O)[C@](C)(O)C[C@]2(OC(C)=O)C(=O)[C@H](C)/C=C/C(C)(C)C(=O)[C@H](OC(=O)C(C)C)[C@H]1OC(C)=O | inactive | inactive
15 | C=C1[C@@H](OC(C)=O)[C@H]2[C@@H](OC(C)=O)[C@](C)(OC(=O)c3cccnc3)C[C@]2(OC(C)=O)C(=O)[C@@H](C)/C=C/C(C)(C)[C@H](OC(=O)c2cccnc2)[C@H](OC(C)=O)[C@H]1OC(=O)C(C)C | inactive | inactive
16 | C=C1[C@@H](OC(C)=O)[C@H]2[C@@H](OC(C)=O)[C@](C)(OC(C)=O)C[C@]2(OC(C)=O)C(=O)[C@H](C)/C=C/C(C)(C)C(=O)[C@H](OC(C)=O)[C@H]1OC(C)=O | inactive | inactive
17 | C=C1[C@@H](OC(C)=O)[C@H]2[C@@H](OC(C)=O)[C@](C)(OC(=O)c3cccnc3)C[C@]2(O)C(=O)[C@@H](C)/C=C/C(C)(C)[C@H](OC(=O)c2cccnc2)[C@H](OC(C)=O)[C@H]1OC(=O)c1ccccc1 | inactive | inactive
18 | C=C1CCC2[C@@H](/C=C(\C)C(=O)[C@@]3(OC(C)=O)C[C@H](C)[C@H](OC(C)=O)[C@@H]3[C@H]1OC(C)=O)C2(C)C (single isomer, unassigned) | inactive | inactive
19 | CC(=O)O[C@H]1[C@@H](OC(C)=O)C(C)(C)/C=C/[C@H](C)C(=O)[C@@]2(OC(C)=O)C[C@@](C)(OC(C)=O)[C@H](O)[C@@H]2[C@H]2OC(=O)CC[C@@]2(OC(C)=O)[C@@H]1OC(=O)C(C)C | inactive | inactive
20 | C=C1[C@@H](OC(=O)c2ccccc2)[C@H]2[C@@H](O)[C@](C)(OC(C)=O)C[C@]2(O)C(=O)[C@@H](C)/C=C/C(C)(C)[C@H](OC(C)=O)[C@H](O)[C@H]1OC(=O)c1ccccc1 | inactive | inactive
21 | C=C1[C@@H](OC(=O)C(C)C)[C@H]2[C@@H](OC(C)=O)[C@@H](C)C[C@]2(O)C(=O)[C@@H](C)/C=C/C(C)(C)[C@H](OC(C)=O)[C@H](OC(C)=O)[C@H]1OC(=O)c1ccccc1 | inactive | inactive
22 | C=C1[C@@H](OC(=O)C(C)C)[C@H]2[C@@H](OC(=O)c3ccccc3)[C@](C)(OC(C)=O)C[C@]2(O)C(=O)[C@@H](C)/C=C/C(C)(C)[C@H](OC(C)=O)[C@H](OC(C)=O)[C@H]1OC(=O)C(C)C | inactive | inactive
23 | C=C1[C@@H](OC(=O)C(C)C)[C@H]2[C@@H](O)[C@](C)(OC(C)=O)C[C@]2(O)C(=O)[C@@H](C)/C=C/C(C)(C)[C@H](OC(C)=O)[C@H](OC(C)=O)[C@H]1OC(=O)c1ccccc1 | inactive | inactive
24 | C=C1[C@@H](OC(=O)c2ccccc2)[C@H]2[C@@H](O)[C@](C)(OC(C)=O)C[C@]2(O)C(=O)[C@@H](C)/C=C/C(C)(C)[C@H](OC(C)=O)[C@H](OC(C)=O)[C@H]1OC(=O)c1ccccc1 | inactive | inactive
25 | C=C1[C@@H](OC(C)=O)[C@H]2[C@@H](OC(C)=O)[C@](C)(O)C[C@]2(OC(C)=O)C(=O)[C@H](C)/C=C/C(C)(C)C(=O)[C@H](OC(=O)c2ccccc2)[C@H]1OC(C)=O | inactive | inactive
26 | C=C1[C@@H](OC(C)=O)[C@H]2[C@@H](OC(=O)c3ccccc3)[C@@H](C)C[C@]2(O)[C@H](O)[C@H](C)/C=C/C(C)(C)C(=O)[C@H](OC(C)=O)[C@H]1OC(C)=O | inactive | inactive
